Calls of active or inactive are those of the source. No cut-off for these calls is given here.
Legend:
[1] = target: T1, Polyunsaturated fatty acid 5-lipoxygenase (Homo sapiens) (UniProt P09917); test: Inhibition of calcium ionophore (A23187)-stimulated human 5-LO assessed as reduction of 5(S)-HETE production by measuring remaining activity at 100 uM preincubated for 15 mins followed by calcium ionophore (A23187) addition measured after 15 mins by LC-MS/MS analysis
T1 sequence (whole entry): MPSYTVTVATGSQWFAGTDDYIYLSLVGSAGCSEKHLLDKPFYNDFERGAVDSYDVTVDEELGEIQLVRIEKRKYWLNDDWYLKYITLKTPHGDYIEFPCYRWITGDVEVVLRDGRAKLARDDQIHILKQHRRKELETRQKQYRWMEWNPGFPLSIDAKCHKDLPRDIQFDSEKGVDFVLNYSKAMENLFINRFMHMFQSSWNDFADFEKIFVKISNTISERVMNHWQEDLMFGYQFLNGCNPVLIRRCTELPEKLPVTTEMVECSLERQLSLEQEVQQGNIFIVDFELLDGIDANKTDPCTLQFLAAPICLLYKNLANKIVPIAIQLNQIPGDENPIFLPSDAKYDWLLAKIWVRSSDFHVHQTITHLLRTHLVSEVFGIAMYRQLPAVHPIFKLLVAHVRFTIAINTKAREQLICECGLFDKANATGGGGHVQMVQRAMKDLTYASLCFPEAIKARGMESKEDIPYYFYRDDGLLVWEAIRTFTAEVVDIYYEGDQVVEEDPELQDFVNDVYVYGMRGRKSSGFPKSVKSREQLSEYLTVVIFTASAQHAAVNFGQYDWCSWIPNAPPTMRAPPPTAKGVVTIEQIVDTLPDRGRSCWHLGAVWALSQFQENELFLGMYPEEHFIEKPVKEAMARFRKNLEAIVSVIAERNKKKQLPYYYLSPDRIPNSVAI
Outline: (§1)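 Heparinized human whole blood (500 µL) preincubated with compound 15 min at 37 °C, then stimulated with 20 µM calcium ionophore A23187 in autologous plasma for 15 min at 37 °C. Plasma spiked with deuterated LTB₄ and HETE internal standards, extracted into ethyl acetate, analysed by LC–MS/MS. Inhibition scored when a level fell by 33% or more versus control.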

Prostaglandin E synthase = target: T2, Prostaglandin E synthase (Homo sapiens, UniProt O14684); test: Inhibition of mPGES-1 in human HeLa cells using PGH2 as substrate assessed as inhibition of IL-1beta/TNFalpha-stimulated PGE2 production preincubated for 30 mins followed by substrate addition measured after 1 min by LC-MS/MS analysis; format: cell-based
T2 sequence (O14684 whole entry): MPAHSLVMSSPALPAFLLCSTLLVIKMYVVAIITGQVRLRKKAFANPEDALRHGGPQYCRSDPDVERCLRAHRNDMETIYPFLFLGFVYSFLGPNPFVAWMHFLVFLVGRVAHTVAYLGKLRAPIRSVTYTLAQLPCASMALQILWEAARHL
Outline: (§2)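 Microsomal fraction from HeLa, NIH-3T3 or RAW 264.7 cells, obtained by sonication and ultracentrifugation, resuspended in 0.1 M KPi pH 7.4 with 2.5 mM reduced GSH. Protein at 0.15 mg/mL (HeLa, NIH) or 0.3 mg/mL (RAW) incubated with compound 30 min on ice. Reaction started with 20 µM PGH₂, stopped after 1 min with FeCl₂/citric acid. PGE₂ quantified by SPE and LC–MS/MS. IC50 from four-parameter logistic fit of increasing concentrations.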

[2] = target: T3, Prostaglandin E synthase (Homo sapiens) (UniProt O14684); test: Inhibition of mPGES-1 in human HeLa cells using PGH2 as substrate assessed as inhibition of IL-1beta/TNFalpha-stimulated PGE2 production at 100 uM after 24 hrs by LC-MS/MS analysis; format: cell-based
T3 sequence (whole entry): T2 sequence (O14684 whole entry)
Outline: (§3)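 HeLa cells (2 × 10⁴ per well) grown 24 h at 37 °C, then given fresh medium with 1 ng/mL IL-1b + 5 ng/mL TNFa (or PBS for unstimulated control) plus compound (1, 10 or 100 µM) or DMSO for 24 h at 37 °C. Supernatant mixed with H₃PO₄, EDTA and deuterated internal standards; PGE₂ measured by SPE and LC–MS/MS.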

[3] = target: T3, Prostaglandin E synthase (Homo sapiens); test: Inhibition of mPGES-1 in human HeLa cells using PGH2 as substrate assessed as inhibition of IL-1beta/TNFalpha-stimulated PGE2 production at 10 uM after 24 hrs by LC-MS/MS analysis; format: cell-based; outline: as §3
[4] = target: T1, Polyunsaturated fatty acid 5-lipoxygenase (Homo sapiens); test: Inhibition of calcium ionophore (A23187)-stimulated human 5-LO assessed as reduction of LTB4 production by measuring remaining activity at 100 uM preincubated for 15 mins followed by calcium ionophore (A23187) addition measured after 15 mins by LC-MS/MS analysis; outline: as §1
[5] = target: Prostaglandin G/H synthase 1 (Homo sapiens) (UniProt P23219); test: Inhibition of COX1 in human whole blood assessed as reduction in PGD2 production by measuring remaining activity at 100 uM after 1 hr by LC-MS/MS analysis
[6] = target: T3, Prostaglandin E synthase (Homo sapiens); test: Inhibition of mPGES-1 in human HeLa cells using PGH2 as substrate assessed as inhibition of IL-1beta/TNFalpha-stimulated PGE2 production at 1 to 10 uM after 24 hrs by LC-MS/MS analysis; format: cell-based; outline: as §3
[7] = target: T3, Prostaglandin E synthase (Homo sapiens); test: Inhibition of mPGES-1 in human HeLa cells using PGH2 as substrate assessed as inhibition of IL-1beta/TNFalpha-stimulated PGE2 production at 5 uM preincubated for 30 mins followed by substrate addition measured after 1 min by LC-MS/MS analysis; format: cell-based; outline: as §2
[8] = target: T4, Prostaglandin G/H synthase 2 (Homo sapiens) (UniProt P35354); test: Inhibition of recombinant human COX2 using […] at 10 uM by LC-MS/MS analysis
T4 sequence (whole entry): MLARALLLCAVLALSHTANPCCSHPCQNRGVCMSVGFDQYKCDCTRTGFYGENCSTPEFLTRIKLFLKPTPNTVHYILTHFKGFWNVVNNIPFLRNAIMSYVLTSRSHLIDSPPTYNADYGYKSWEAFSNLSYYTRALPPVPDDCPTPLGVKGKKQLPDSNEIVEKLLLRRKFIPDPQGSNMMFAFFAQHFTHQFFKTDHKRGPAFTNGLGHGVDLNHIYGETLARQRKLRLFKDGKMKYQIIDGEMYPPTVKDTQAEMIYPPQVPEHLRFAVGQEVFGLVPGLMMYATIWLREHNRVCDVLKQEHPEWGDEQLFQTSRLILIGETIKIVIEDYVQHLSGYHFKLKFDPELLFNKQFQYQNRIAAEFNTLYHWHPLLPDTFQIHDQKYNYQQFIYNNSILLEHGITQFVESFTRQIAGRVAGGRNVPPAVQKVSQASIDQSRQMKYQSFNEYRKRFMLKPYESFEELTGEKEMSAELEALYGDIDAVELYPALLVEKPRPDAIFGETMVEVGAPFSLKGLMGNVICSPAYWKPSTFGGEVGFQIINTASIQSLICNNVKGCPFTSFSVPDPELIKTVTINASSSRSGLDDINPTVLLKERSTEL
Outline: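 Ovine COX-1 and recombinant human COX-2 tested directly with a commercial COX inhibitor screening kit, following the manufacturer's protocol. COX-derived PGH₂ reduced with SnCl₂; the resulting PGE₂, PGD₂ and PGF₂a diluted in MeOH, spiked with deuterated internal standards and quantified by SPE and LC–MS/MS.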

Prostaglandin G/H synthase 1 (Homo sapiens), sequence (P23219 whole entry): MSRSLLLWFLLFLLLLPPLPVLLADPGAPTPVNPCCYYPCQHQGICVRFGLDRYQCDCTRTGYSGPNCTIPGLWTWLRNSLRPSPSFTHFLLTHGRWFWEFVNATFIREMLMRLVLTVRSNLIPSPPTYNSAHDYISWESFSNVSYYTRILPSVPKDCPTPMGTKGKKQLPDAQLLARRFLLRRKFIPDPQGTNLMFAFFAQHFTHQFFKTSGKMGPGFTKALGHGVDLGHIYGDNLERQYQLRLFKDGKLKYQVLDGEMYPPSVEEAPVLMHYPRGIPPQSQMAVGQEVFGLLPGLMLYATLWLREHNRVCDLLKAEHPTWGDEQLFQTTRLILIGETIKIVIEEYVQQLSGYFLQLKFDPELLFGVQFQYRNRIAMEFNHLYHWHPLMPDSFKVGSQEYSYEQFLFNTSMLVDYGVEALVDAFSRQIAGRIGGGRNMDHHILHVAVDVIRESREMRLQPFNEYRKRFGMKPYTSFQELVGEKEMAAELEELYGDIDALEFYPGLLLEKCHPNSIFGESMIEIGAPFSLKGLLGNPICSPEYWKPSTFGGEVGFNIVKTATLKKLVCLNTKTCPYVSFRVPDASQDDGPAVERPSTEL

| SMILES | Activity [1] | IC50 (Prostaglandin E synthase) | inhibition [2] | inhibition [3] | Activity [4] | Activity [5] | inhibition [6] | inhibition [7] | inhibition [8] |
| --- | --- | --- | --- | --- | --- | --- | --- | --- | --- |
| COc1ccc(CN(CC2CCCCC2)S(=O)(=O)c2ccc(C(=O)O)cc2)cc1 | 65.6% | 10.2 µM | Active | Active | 60.4% | 110% | inactive | 67.9% | 18.5% |
| COc1ccc(CN(Cc2ccccc2)S(=O)(=O)c2ccc(C(=O)O)cc2)cc1 | 120% | 13.8 µM | Active | inactive | 110% | 89.2% | inactive | 39.9% | < 0% |
| O=C(O)c1ccc(S(=O)(=O)N(Cc2ccccc2)Cc2ccc(Nc3ccccc3)cc2)cc1 | 56.2% | 7.2 µM | Active | Active | 47% | 109% | inactive | 78.5% | 12.9% |

Compounds with a lower IC50 (Prostaglandin E synthase), results first:

| Activity [1] | IC50 (Prostaglandin E synthase) | inhibition [2] | inhibition [3] | Activity [4] | Activity [5] | inhibition [6] | inhibition [7] | inhibition [8] | SMILES |
| --- | --- | --- | --- | --- | --- | --- | --- | --- | --- |
| 98.7% | 1 µM | Active | Active | 90.8% | 61.5% | inactive | 90% | 3.1% | O=C(O)c1ccc(S(=O)(=O)N(Cc2ccccc2)Cc2ccc(Oc3ccccc3)cc2)cc1 |
| 125% | 1.7 µM | Active | Active | 140% | 48.5% | inactive | 79.8% | < 0% | O=C(O)c1ccc(S(=O)(=O)N(Cc2ccccc2)c2ccc(Oc3ccccc3)cc2)cc1 |
